Results from ChEMBL document CHEMBL2331205, “Anti-hepatitis B virus and anti-cancer activities of novel isoflavone analogs” (Eur J Med Chem, 2013).

Key:
[1] = Growth inhibition of human QGY7701 cells after 48 hrs by MTT assay; format: functional; conditions: QGY7701, 48 h
Outline: (§1)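 Cells seeded at 8000/well, treated 24 h later in duplicate with a range of concentrations (DMSO stock 10 g/L diluted in fresh medium), 48 h at 37 °C, 5% CO2. MTT (5 mg/ml in PBS) added for 4 h, formazan dissolved in DMSO, absorbance read at 570 nm. IC50 is the concentration giving 50% survival.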

[2] = Selectivity index, ratio of CC50 for human HepG2(2.2.15) cells to IC50 for HBV infected in human HepG2(2.2.15) cells assessed as inhibition of HBsAg production; format: functional
Outline: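 Selectivity index calculated as CC50 in HepG2 2.2.15 cells (MTT, 9-day exposure) divided by IC50 for HBeAg or HBsAg reduction (ELISA of 9-day supernatants).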

A549 = test: Growth inhibition of human A549 cells after 48 hrs by MTT assay; format: functional, cell-based; conditions: A549, 48 h; outline: as §1
[3] = Cytotoxicity against human HepG2(2.2.15) cells compound treated for 48 hrs followed by incubation for 9 days by MTT assay; format: cell-based
Outline: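 HepG2 2.2.15 cells kept 48 h in plates before adding compounds (DMSO stocks serially diluted in medium), then incubated at 37 °C for 9 days. Media-only wells as blank. MTT (5 g/L) added 4 h before lysis in 10% SDS/50% DMF, pH 7.2; OD at 570 nm gives percent cell death; CC50 derived.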

Hepatitis B virus [4] = test: Antiviral activity against HBV infected in human HepG2(2.2.15) cells assessed as inhibition of HBeAg production after 9 days by ELISA; format: functional, organism-based; conditions: HepG2 2.2.15, 216 h
Outline: (§2)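 HepG2 2.2.15 cells (HBV-producing) given a range of compound concentrations for nine days; culture supernatants collected and HBsAg or HBeAg levels measured by ELISA. IC50 taken as the concentration giving 50% inhibition of antigen level.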

Hepatitis B virus [5] = test: Antiviral activity against HBV infected in human HepG2(2.2.15) cells assessed as inhibition of viral replication after 9 days by fluorescence PCR method; format: functional, organism-based; conditions: HepG2 2.2.15, 216 h
Outline: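 HepG2 2.2.15 cells given a range of compound concentrations for nine days; HBV DNA quantified by fluorescence PCR. IC50 taken as the concentration giving 50% inhibition of HBV DNA replication.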

[6] = Growth inhibition of human L02 cells after 48 hrs by MTT assay; format: functional, cell-based; conditions: L02, 48 h; outline: as §1
Hepatitis B virus [7] = test: Antiviral activity against HBV infected in human HepG2(2.2.15) cells assessed as inhibition of HBsAg production after 9 days by ELISA; format: functional, organism-based; conditions: HepG2 2.2.15, 216 h; outline: as §2
Huh-7 = test: Growth inhibition of human HuH7 cells after 48 hrs by MTT assay; format: functional, cell-based; conditions: Huh-7, 48 h; outline: as §1
HeLa = test: Growth inhibition of human HeLa cells after 48 hrs by MTT assay; format: functional, cell-based; outline: as §1
[8] = Selectivity index, ratio of CC50 for human HepG2(2.2.15) cells to IC50 for HBV infected in human HepG2(2.2.15) cells assessed as inhibition of viral replication; format: functional
Outline: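 Selectivity index calculated as CC50 in HepG2 2.2.15 cells (MTT, 9-day exposure) divided by IC50 for HBV DNA reduction measured by fluorescence PCR after 9 days.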

Structure (SMILES)	IC50 [1] [µM]	Ratio CC50/IC50 [2]	IC50 (A549) [µM]	CC50 at 48 h [3] [µM]	IC50 (Hepatitis B virus [4]) [µM]	IC50 (Hepatitis B virus [5]) [µM]	IC50 [6] [µM]	IC50 (Hepatitis B virus [7]) [µM]	IC50 (Huh-7) [µM]	IC50 (HeLa) [µM]	Ratio CC50/IC50 [8]
COc1ccc2c(=O)c(/C=C/C(=O)NCCc3ccccc3F)coc2c1	81.7	9.55	10.3	457	> 100	> 100	> 200	47.9	> 100	12.2	
COc1ccc2c(=O)c(/C=C/C(=O)NCCc3cccc(F)c3)coc2c1	23.4		9.77	1030	> 100	> 100	> 200	> 100	8.96	15.3	
Cc1ccccc1NC(=O)/C=C/c1coc2cc(O)ccc2c1=O	9.32		> 100	374	> 100	> 100	> 200	> 100	11.1	8.67	
COc1ccc(NC(=O)/C=C/c2coc3cc(O)ccc3c2=O)cc1	> 100		12.8	976	> 100	7.01	> 200	> 100	> 100	> 100	139.21
O=C(/C=C/c1coc2cc(O)ccc2c1=O)NCc1ccccc1	63		> 100	436	> 100	> 100	> 200	> 100	4.69	> 100	
O=C(/C=C/c1coc2cc(O)ccc2c1=O)NCc1ccc(F)cc1	> 100		> 100	357	> 100	33.5	> 200	> 100	> 100	> 100	10.68
COc1ccc2c(=O)c(/C=C/C(=O)Nc3ccccc3OC)coc2c1	17.6		> 100	1050	> 100	> 100	> 200	> 100	32.3	> 100	
COc1cccc(NC(=O)/C=C/c2coc3cc(OC)ccc3c2=O)c1	39.1		12.8	1130	> 100	> 100	> 200	> 100	11.1	19.2	
COc1ccc(NC(=O)/C=C/c2coc3cc(OC)ccc3c2=O)cc1	> 100		23	718	> 100	14.2	> 200	> 100	> 100	13	50.38
CCOc1ccc(NC(=O)/C=C/c2coc3cc(OC)ccc3c2=O)cc1	> 100		> 100	460	> 100	> 100	> 200	> 100	3.23	> 100	
COc1ccc2c(=O)c(/C=C/C(=O)Nc3ccc(F)cc3)coc2c1	> 100		26.8	743	> 100	> 100	> 200	> 100	33.9	9.68	
COc1ccc2c(=O)c(/C=C/C(=O)Nc3ccccc3Cl)coc2c1	23		29.9	1010	> 100	> 100	> 200	> 100	58.4	22.4	
COc1ccc2c(=O)c(/C=C/C(=O)NCc3ccccc3)coc2c1	> 100		11.8	376	> 100	56.8	> 200	> 100	13.6	33.4	6.62
COc1ccc2c(=O)c(/C=C/C(=O)NCc3cccc(F)c3)coc2c1	28.6	5.67	26.9	475	> 100	75.4	> 200	83.8	10.1	17.6	6.3
COc1ccc2c(=O)c(/C=C/C(=O)NCc3ccc(F)cc3)coc2c1	7.96	2.26	> 100	133	> 100	11.2	> 200	58.8	20.9	> 100	11.84
COc1ccc2c(=O)c(/C=C/C(=O)Nc3cccc(C)c3)coc2c1	> 100		> 100	554	> 100	34.9	> 200	> 100	15.5	> 100	15.85
COc1ccc2c(=O)c(/C=C/C(=O)Nc3ccc(C)cc3)coc2c1	39.3		17.5	979	> 100	28.2	> 200	> 100	> 100	24.1	34.69
COc1ccc2c(=O)c(/C=C/C(=O)Nc3cc(C)ccc3C)coc2c1	> 100		15.5	1100	> 100	> 100	> 200	> 100	11.1	58.4	
O=c1[nH]cc(F)c(=O)[nH]1 [FLUOROURACIL]									15.8		
